In one data set the target is Cytochrome P450 2D6 (Homo sapiens, UniProt P10635). The data set is described as follows: Inhibition of CYP2D6 in human liver microsomes assessed as bufuralol 1'-hydroxylation after 20 mins by LC-MS/MS analysis. The class given is ADME.
Data set [1] has as its system Mus musculus. The data set is described as follows: AUC (0 to infinity) in C57BL/6 mouse at 20 mg/kg, po. Format: ADME, organism-based, Plasma. On the set-up: time infinity, dose 20 mg/kg, route oral. As to conditions: in vivo; call rule not given here. Put shortly: (§1)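 Healthy male C57/BL6 mice received a single intravenous dose (2.5 or 5.0 mg/kg) or oral dose (20 or 40 mg/kg). Plasma concentrations were followed over time to give AUC0-∞ in min·μmol/L, alongside t1/2, CL, Vd, Vss, Cmax, Tmax and oral bioavailability. Values are means of five animals.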

Data set [2] deals with Mus musculus. The data set is described as follows: AUC (0 to infinity) in C57BL/6 mouse at 2.5 mg/kg, iv. Format: ADME, organism-based, Plasma. Set-up: time infinity, dose 2.5 mg/kg, route intravenous. As to conditions: in vivo. The gist of the method:
as §1

For the next data set, the system named is Plasmodium falciparum. The data set is described as follows: Antiplasmodial activity against chloroquine-resistant Plasmodium falciparum W2 after 24 hrs by [3H]hypoxanthine incorporation assay. Format: functional, organism-based. The gist of the method:
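Antiplasmodial testing was done at the Swiss Tropical and Public Health Institute. Chloroquine, the reference drug, was tested as its diphosphate salt.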

Another data set has as its target T1, Cytochrome P450 2A6 (Homo sapiens, UniProt P11509).
T1 sequence (P11509 whole entry): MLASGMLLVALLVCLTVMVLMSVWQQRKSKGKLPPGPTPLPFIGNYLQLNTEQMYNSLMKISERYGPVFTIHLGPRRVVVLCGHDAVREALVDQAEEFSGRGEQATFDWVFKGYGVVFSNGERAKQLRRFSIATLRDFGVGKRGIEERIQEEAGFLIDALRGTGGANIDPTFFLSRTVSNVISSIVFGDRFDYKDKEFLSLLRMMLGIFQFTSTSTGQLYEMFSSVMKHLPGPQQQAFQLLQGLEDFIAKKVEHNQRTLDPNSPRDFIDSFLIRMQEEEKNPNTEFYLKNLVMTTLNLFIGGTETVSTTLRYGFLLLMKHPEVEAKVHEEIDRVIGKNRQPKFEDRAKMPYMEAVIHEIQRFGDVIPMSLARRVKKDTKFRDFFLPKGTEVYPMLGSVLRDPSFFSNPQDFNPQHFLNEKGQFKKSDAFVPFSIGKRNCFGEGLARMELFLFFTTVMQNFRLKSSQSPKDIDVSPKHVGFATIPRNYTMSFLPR
As to the kind of experiment: Inhibition of CYP2A6 in human liver microsomes assessed as coumarin 7-hydroxylation after 20 mins by LC-MS/MS analysis. The class given is ADME.

In the next data set the test system is Liver microsome. As to the kind of experiment: Drug metabolism in rat liver microsomes assessed as 4-(2-((1-tert-butyl-1H-tetrazol-5-yl)(4-chlorophenyl)methylamino)ethylamino)-7-chloroquinoline 1-oxide level at 5 uM after 1 hr by LC-MS/MS analysis. Format: ADME.

Sequence of Cytochrome P450 2D6 (P10635 whole entry): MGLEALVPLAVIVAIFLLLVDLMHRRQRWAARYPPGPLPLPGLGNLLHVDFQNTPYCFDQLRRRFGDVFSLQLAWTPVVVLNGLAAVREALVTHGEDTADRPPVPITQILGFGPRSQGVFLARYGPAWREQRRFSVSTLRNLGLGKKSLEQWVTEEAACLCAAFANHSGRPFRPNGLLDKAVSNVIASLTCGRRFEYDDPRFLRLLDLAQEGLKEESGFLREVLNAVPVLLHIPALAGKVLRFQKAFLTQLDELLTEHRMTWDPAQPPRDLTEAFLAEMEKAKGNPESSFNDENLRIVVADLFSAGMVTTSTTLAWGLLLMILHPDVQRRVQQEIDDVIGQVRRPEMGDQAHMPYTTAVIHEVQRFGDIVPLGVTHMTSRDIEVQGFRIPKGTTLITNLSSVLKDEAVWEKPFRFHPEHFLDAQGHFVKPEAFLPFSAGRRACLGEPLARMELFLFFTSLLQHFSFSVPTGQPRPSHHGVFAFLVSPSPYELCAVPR

Consider `CC(C)(C)n1nnnc1C(NCCNc1ccnc2cc(Cl)ccc12)c1ccc(Cl)cc1` (stereo unspecified), for which the results for the IC50 at Cytochrome P450 2D6, in the data set on Plasmodium falciparum and on Cytochrome P450 2A6 were 4 µM, 0.0255 µM and > 20 µM, respectively. Further, the AUC stood at 222 µmol·min/L in the data set on Mus musculus [1] and 107 µmol·min/L with Mus musculus [2]. In the data set with Liver microsome, the Drug metabolism result is reported as “Active”.

(Values after ChEMBL document CHEMBL3098028, “Synthesis and in vitro and in vivo pharmacological evaluation of new 4-aminoquinoline-based compounds” (ACS Med Chem Lett, 2013).)
